In general, MIC refers to the least concentration at which growth counts as inhibited. Low readings indicate greater potency, high ones weaker potency.

Among the data in ChEMBL document CHEMBL4390647, “Efficient click chemistry towards novel 1H-1,2,3-triazole-tethered 4H-chromene-d-glucose conjugates: Design, synthesis and evaluation of in vitro antibacterial, MRSA and antifungal activities” (Eur J Med Chem, 2019) are MIC and inhibition values, retold here.

In brackets after ≈: the same amount, converted by molar mass.

The test system of one data set is Bacillus subtilis. Nature of the data set: Antibacterial activity against Bacillus subtilis ATCC 11774 after 18 to 20 hrs by microbroth dilution method. It counts as functional. Put shortly: (§1)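 Inoculum from a 4–6-h broth adjusted to 0.5 McFarland, final 5 × 10⁵ CFU/mL. Incubation at 35°C for 18–20 h. MIC taken as the lowest concentration giving complete inhibition of visible growth; three experiments.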

In data set [1] the test system is Staphylococcus aureus. Briefly: Antibacterial activity against Staphylococcus aureus ATCC 11632 after 18 to 20 hrs by microbroth dilution method. In kind it is functional. In a few lines: as §1
Data set [2] has as its system Staphylococcus epidermidis. Nature of the data set: Antibacterial activity against Staphylococcus epidermidis ATCC 12228 after 18 to 20 hrs by microbroth dilution method. In kind it is functional. In a few lines:
as §1

In the next data set the test system is Escherichia coli. Nature of the data set: Antibacterial activity against Escherichia coli ATCC 25922 measured after 18 to 20 hrs by microbroth dilution method. It counts as functional. In a few lines:
as §1
Background: Dilution methods test growth across graded concentrations, often in twofold steps.

The next data set concerns Klebsiella pneumoniae. Briefly: Antibacterial activity against measured after Klebsiella pneumoniae ATCC 4352 measured after 18 to 20 hrs by microbroth dilution method. It counts as functional. Put shortly:
as §1

The next data set relates to Pseudomonas aeruginosa. Briefly: Antibacterial activity against Pseudomonas aeruginosa […] measured after 18 to 20 hrs by microbroth dilution method. In kind it is functional. In a few lines: as §1
Data set [3] relates to Staphylococcus aureus. Nature of the data set: Antibacterial activity against Staphylococcus aureus MRSA198 clinical isolate-1 measured after 18 to 20 hrs by microbroth dilution method. It counts as functional. As to conditions: MRSA198 isolate-1.
Data set [4] deals with Staphylococcus aureus. Briefly: Antibacterial activity against Staphylococcus aureus MRSA198 clinical isolate-2 measured after 18 to 20 hrs by microbroth dilution method. It counts as functional. As to conditions: MRSA198 isolate-2.
Data set [5] relates to Staphylococcus aureus. Briefly: Antibacterial activity against Staphylococcus aureus MRSA198 clinical isolate-3 measured after 18 to 20 hrs by microbroth dilution method. It counts as functional. The settings on record: MRSA198 isolate-3.
The subject of the next data set is Aspergillus flavus. Nature of the data set: Antifungal activity against Aspergillus flavus ATCC 204304 measured after 72 hrs by agar dilution method. It counts as functional. The settings on record: ATCC 204304, 72 h. In a few lines:
(§2)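 Agar dilution on Sabouraud dextrose agar, with compounds at […] to 0.78 μM in twofold steps. Fungal suspensions at 10 CFU/mL as printed were applied to the compound-containing plates. Incubation at 35°C; MIC read after 72 h. Three experiments.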
For orientation: Agar dilution tests growth on a series of plates holding different concentrations.

The test system of a further data set is Candida albicans. Briefly: Antifungal activity against Candida albicans ATCC 7754 after 72 hrs by agar dilution method. In kind it is functional. As to conditions: ATCC 7754, 72 h. Put shortly:
as §2

Another data set deals with Saccharomyces cerevisiae. Nature of the data set: Antifungal activity against Saccharomyces cerevisiae SH 20 after 72 hrs by agar dilution method. It counts as functional. The settings on record: SH 20, 72 h. Put shortly:
as §2

Data set [6] can be described thus: Cytotoxicity against mouse RAW264.7 cells assessed as growth inhibition at 50 ug/mL after 120 hrs by MTT assay relative to control. It counts as cell-based. The settings on record: read-out: GI. In a few lines:
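RAW 264.7 mouse macrophages were seeded at 25,000 cells/well and left to attach overnight. Compound in DMSO was added from a 200× concentrate, in duplicate wells, to a 50 μg/mL test level; DMSO served as control. Exposure 120 h at 37°C in 5% CO₂. MTT (4 mg/mL in PBS) was added for 4 h, formazan dissolved in DMSO, and absorbance read at 560 nm. Viability expressed as % of untreated cells, mean ± SE of at least three independent experiments.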
For orientation: Tetrazolium assays rely on reduction of a dye to a coloured formazan, in cell work by metabolically active cells.

A further data set relates to Salmonella typhimurium. Briefly: Antibacterial activity against Salmonella typhimurium ATCC 14028 measured after 18 to 20 hrs by microbroth dilution method. It counts as functional, Salmonella enterica subsp. enterica serovar Typhimurium. As to conditions: Salmonella enterica. Put shortly: as §1
Another data set has as its system Aspergillus niger. Nature of the data set: Antifungal activity against Aspergillus niger ATCC 439 measured after 72 hrs by agar dilution method. It counts as functional. As to conditions: ATCC 439, 72 h. In a few lines: as §2

Regarding `CC(=O)OC[C@H]1O[C@@H](n2cc(COc3ccc4c(c3)OC(N)=C(C#N)C4c3ccc([N+](=O)[O-])cc3)nn2)[C@H](OC(C)=O)[C@@H](OC(C)=O)[C@@H]1OC(C)=O` (some centres undefined), the MIC was determined as 50 µM (≈ 36 µg/mL) in the data set on Bacillus subtilis; 400 µM (≈ 288 µg/mL) in the data set on Staphylococcus aureus [1]; 50 µM (≈ 36 µg/mL) in data set [2]; 400 µM (≈ 288 µg/mL) against Escherichia coli; 12.5 µM (≈ 9.01 µg/mL) with Klebsiella pneumoniae; 50 µM (≈ 36 µg/mL) with Pseudomonas aeruginosa. In addition, the minimum inhibitory concentration (MIC) in the data set on Staphylococcus aureus [3] was determined as 400 µM (≈ 288 µg/mL); with Staphylococcus aureus [4], 400 µM (≈ 288 µg/mL); in the data set on Staphylococcus aureus [5] it was 200 µM (≈ 144 µg/mL); in the data set with Aspergillus flavus it was 1.56 µM (≈ 1.12 µg/mL); in the data set with Candida albicans it was 25 µM (≈ 18 µg/mL); in the data set with Saccharomyces cerevisiae, 3.12 µM (≈ 2.25 µg/mL). In addition, the inhibition at 120 h, 50 ug/mL in data set [6] worked out at 27.6%.
As to `CC(=O)OC[C@H]1O[C@@H](n2cc(COc3ccc4c(c3)OC(N)=C(C#N)C4c3ccc(C(C)C)cc3)nn2)[C@H](OC(C)=O)[C@@H](OC(C)=O)[C@@H]1OC(C)=O` (some centres undefined), the MIC in the data set with Bacillus subtilis came to 6.25 µM (≈ 4.49 µg/mL); with Staphylococcus aureus [1] it was 100 µM (≈ 71.8 µg/mL); in data set [2] it was 400 µM (≈ 287 µg/mL); in the data set with Escherichia coli it was 200 µM (≈ 144 µg/mL); against Klebsiella pneumoniae, 1.56 µM (≈ 1.12 µg/mL); against Pseudomonas aeruginosa, 6.25 µM (≈ 4.49 µg/mL). For the same molecule, the minimum inhibitory concentration (MIC) in the data set on Salmonella typhimurium worked out at 50 µM (≈ 35.9 µg/mL); against Staphylococcus aureus [3], 400 µM (≈ 287 µg/mL); with Staphylococcus aureus [4], 400 µM (≈ 287 µg/mL); in the data set with Staphylococcus aureus [5], 200 µM (≈ 144 µg/mL); in the data set with Aspergillus flavus, 50 µM (≈ 35.9 µg/mL); in the data set with Candida albicans, 3.12 µM (≈ 2.24 µg/mL). In the data set with Saccharomyces cerevisiae, this molecule gave a minimal inhibitory concentration (MIC) of 12.5 µM (≈ 8.97 µg/mL). Further, the inhibition at 120 h, 50 ug/mL in data set [6] was 17.9%.
For the molecule `CC(=O)OC[C@H]1O[C@@H](n2cc(COc3ccc4c(c3)OC(N)=C(C#N)C4c3ccc(C)cc3)nn2)[C@H](OC(C)=O)[C@@H](OC(C)=O)[C@@H]1OC(C)=O` (some centres undefined), the MIC amounted to 50 µM (≈ 34.5 µg/mL) against Bacillus subtilis; 400 µM (≈ 276 µg/mL) against Staphylococcus aureus [1]; 400 µM (≈ 276 µg/mL) in [2]; 12.5 µM (≈ 8.62 µg/mL) against Escherichia coli; 400 µM (≈ 276 µg/mL) against Klebsiella pneumoniae; 400 µM (≈ 276 µg/mL) against Pseudomonas aeruginosa. Besides, the MIC in the data set on Salmonella typhimurium came to 200 µM (≈ 138 µg/mL); in the data set with Staphylococcus aureus [5], 400 µM (≈ 276 µg/mL); in the data set with Aspergillus niger it was 100 µM (≈ 69 µg/mL); in the data set with Aspergillus flavus it was 3.12 µM (≈ 2.15 µg/mL); in the data set on Candida albicans, 400 µM (≈ 276 µg/mL); in the data set with Saccharomyces cerevisiae, 3.12 µM (≈ 2.15 µg/mL). Besides, the inhibition at 120 h, 50 ug/mL in data set [6] was 19.6%.
Turning to `CC(=O)OC[C@H]1O[C@@H](n2cc(COc3ccc4c(c3)OC(N)=C(C#N)C4c3ccc(Cl)cc3Cl)nn2)[C@H](OC(C)=O)[C@@H](OC(C)=O)[C@@H]1OC(C)=O` (some centres undefined), the MIC against Bacillus subtilis was determined as 3.12 µM (≈ 2.32 µg/mL); with Staphylococcus aureus [1] it was 12.5 µM (≈ 9.31 µg/mL); in data set [2], 12.5 µM (≈ 9.31 µg/mL); against Escherichia coli, 3.12 µM (≈ 2.32 µg/mL); against Klebsiella pneumoniae, 200 µM (≈ 149 µg/mL); in the data set with Pseudomonas aeruginosa, 50 µM (≈ 37.2 µg/mL). Also, the MIC in the data set with Salmonella typhimurium is 3.12 µM (≈ 2.32 µg/mL); in the data set on Staphylococcus aureus [3] it was 6.25 µM (≈ 4.65 µg/mL); in the data set with Staphylococcus aureus [4], 1.56 µM (≈ 1.16 µg/mL); against Staphylococcus aureus [5], 3.12 µM (≈ 2.32 µg/mL); in the data set with Aspergillus flavus, 25 µM (≈ 18.6 µg/mL); against Candida albicans, 100 µM (≈ 74.5 µg/mL). Further, the lowest concentration to inhibit growth in the data set on Saccharomyces cerevisiae (MIC) was 400 µM (≈ 298 µg/mL). Moreover, the inhibition at 120 h, 50 ug/mL in data set [6] is 18.1%.
With `CC(=O)OC[C@H]1O[C@@H](n2cc(COc3ccc4c(c3)OC(N)=C(C#N)C4c3ccccc3Cl)nn2)[C@H](OC(C)=O)[C@@H](OC(C)=O)[C@@H]1OC(C)=O` (some centres undefined), the MIC turned out to be 1.56 µM (≈ 1.11 µg/mL) with Bacillus subtilis; 200 µM (≈ 142 µg/mL) in the data set with Staphylococcus aureus [1]; 3.12 µM (≈ 2.22 µg/mL) in data set [2]; 1.56 µM (≈ 1.11 µg/mL) in the data set on Escherichia coli; 400 µM (≈ 284 µg/mL) in the data set with Klebsiella pneumoniae; 12.5 µM (≈ 8.88 µg/mL) in the data set with Pseudomonas aeruginosa. For the same molecule, the MIC in the data set on Salmonella typhimurium was 6.25 µM (≈ 4.44 µg/mL); in the data set with Staphylococcus aureus [5], 400 µM (≈ 284 µg/mL); with Aspergillus niger it was 400 µM (≈ 284 µg/mL); against Aspergillus flavus, 6.25 µM (≈ 4.44 µg/mL); in the data set on Candida albicans, 25 µM (≈ 17.8 µg/mL). Further, in data set [6], the inhibition at 120 h, 50 ug/mL was determined as 21.1%.
In the case of `CC(=O)OC[C@H]1O[C@@H](n2cc(COc3ccc4c(c3)OC(N)=C(C#N)C4c3cccc(Cl)c3Cl)nn2)[C@H](OC(C)=O)[C@@H](OC(C)=O)[C@@H]1OC(C)=O` (some centres undefined), the MIC against Bacillus subtilis is 25 µM (≈ 18.6 µg/mL); against Staphylococcus aureus [1] it was 50 µM (≈ 37.2 µg/mL); in data set [2], 200 µM (≈ 149 µg/mL); in the data set on Escherichia coli it was 200 µM (≈ 149 µg/mL); against Pseudomonas aeruginosa, 6.25 µM (≈ 4.65 µg/mL); in the data set on Salmonella typhimurium, 50 µM (≈ 37.2 µg/mL). Also, the minimal inhibitory concentration (MIC) against Staphylococcus aureus [3] was 200 µM (≈ 149 µg/mL); in the data set on Staphylococcus aureus [4] it was 200 µM (≈ 149 µg/mL); with Staphylococcus aureus [5] it was 100 µM (≈ 74.5 µg/mL); against Aspergillus niger, 200 µM (≈ 149 µg/mL); in the data set with Aspergillus flavus, 200 µM (≈ 149 µg/mL); in the data set on Candida albicans, 25 µM (≈ 18.6 µg/mL). In addition, the inhibition at 120 h, 50 ug/mL in data set [6] came out at 23.8%.
